# Reference: ChEMBL document CHEMBL4004866, “6-Benzylidene-2-[4-(pyridin-3-ylcarboxy)benzylidene]cyclohexanones: A novel cluster of tumour-selective cytotoxins” (Bioorg Med Chem Lett, 2017)
# The source made the active and inactive calls. The rule behind the calls is not given here.
# Assays:
# L1210 = assay: Cytotoxicity against mouse L1210 cells assessed as growth inhibition after 48 hrs by coulter counter method; format: functional, cell-based; conditions: L1210, 48 h
# [1] = Cytotoxicity against human Molt4/C8 cells assessed as growth inhibition after 72 hrs by coulter counter method; format: functional, cell-based; conditions: Molt4/C8, 72 h
# CCRF-CEM = assay: Cytotoxicity against human CEM cells assessed as growth inhibition after 72 hrs by coulter counter method; format: functional, cell-based
# Mus musculus [2] = assay: Toxicity in mouse assessed as mortality at 30 to 300 mg/kg, ip after 0.5 to 4 hrs; format: organism-based; conditions: in vivo
# Method in brief: (§1)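 Mice were given compound intraperitoneally at 30, 100 and 300 mg/kg. Animals were checked for survival and neurological deficit at 0.5 and 4 h after dosing.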
# [3] = Selectivity index, ratio of CC50 for HGF to CC50 for human HSC2 cells; conditions: pooled result: one value given for 3 cell lines, strains, targets or settings
# [4] = Selectivity index, ratio of CC50 for HGF to CC50 for human HL60 cells; conditions: pooled result: one value given for 3 cell lines, strains, targets or settings
# [5] = Cytotoxicity against HGF after 48 hrs by MTT assay; format: cell-based; conditions: human, HGF cells
# Method in brief: (§2)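 Nonmalignant human cells were exposed to compounds for 48 h at 37 °C. CC50 was taken as the concentration cytotoxic to 50% of cells.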
# HSC-4 = assay: Cytotoxicity against human HSC4 cells after 48 hrs by MTT assay; format: functional; conditions: HSC-4, 48 h
# HSC-3 [6] = assay: Cytotoxicity against human HSC3 cells after 48 hrs by MTT assay; format: functional; conditions: HSC-3, 48 h
# [7] = Cytotoxicity against HPLF after 48 hrs by MTT assay; format: cell-based; conditions: human, HPLF cells; method in brief: as §2
# [8] = Cytotoxicity against human HPC after 48 hrs by MTT assay; format: cell-based; conditions: HPC cells; method in brief: as §2
# HSC-2 [9] = assay: Cytotoxicity against human HSC2 cells after 48 hrs by MTT assay; format: functional; conditions: HSC-2, 48 h
# [10] = Selectivity index, ratio of CC50 for human HPC to CC50 for human HSC4 cells
# HL-60 = assay: Cytotoxicity against human HL60 cells after 48 hrs by MTT assay; format: functional; conditions: HL-60, 48 h
# [11] = Selectivity index, ratio of CC50 for HPLF to CC50 for human HSC4 cells
# [12] = Selectivity index, ratio of CC50 for HGF to CC50 for human HSC4 cells
# [13] = Selectivity index, ratio of CC50 for HGF to CC50 for human HSC3 cells; conditions: pooled result: one value given for 3 cell lines, strains, targets or settings
# [14] = Toxicity in ip dosed mouse; format: organism-based; conditions: in vivo; method in brief: as §1
# Serum = assay: Drug metabolism in rat serum/dimethylsulfoxide assessed as 6-benzylidene-2-(4-hydroxybenzylidene)cyclohexanone formation after 48 hrs by 1H NMR method; format: ADME, cell-free
# Method in brief: (§3)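 Compound solutions were incubated for 48 h at 37 °C, the same time and temperature as the in vitro assays, and checked for hydrolysis to the corresponding phenol.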
# Rattus norvegicus [15] = assay: Toxicity in rat assessed as overt toxicity at 50 mg/kg, po after 0.25 to 4 hrs; format: organism-based; conditions: in vivo
# Method in brief: (§4)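 Rats received a single oral dose and were examined for overt toxicity at 0.25, 0.5, 1, 2 and 4 h.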
# Mus musculus [16] = assay: Neurotoxicity in mouse at 300 mg/kg, ip after 0.5 hrs; format: toxicity, organism-based; conditions: in vivo
# Method in brief: (§5)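 Mice received intraperitoneal doses of 30, 100 and 300 mg/kg. Animals were scored for survival and neurological deficit at 0.5 and 4 h after dosing.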
# HSC-3 [17] = assay: Induction of apoptosis in human HSC3 cells assessed as PARP1 cleavage at 7 uM after 24 hrs by chemiluminescence method; format: functional, cell-based
# HSC-2 [18] = assay: Cell cycle arrest in human HSC2 cells assessed as accumulation at G2/M phase at 7 uM after 24 hrs by propidium iodide staining-based method (reference value: 11%); format: functional
# [19] = Chemical stability in deuterium oxide/deuterated dimethylsulfoxide after 48 hrs by 1H NMR method; format: physicochemical; method in brief: as §3
# HSC-2 [20] = assay: Induction of apoptosis in human HSC2 cells assessed as PARP1 cleavage at 7 uM after 24 hrs by chemiluminescence method; format: functional, cell-based
# HSC-2 [21] = assay: Cell cycle arrest in human HSC2 cells assessed as accumulation at G0/G1 phase at 7 uM after 24 hrs by propidium iodide staining-based method (reference value: 73%); format: functional
# Mus musculus [22] = assay: Neurotoxicity in mouse at 300 mg/kg, ip after 4 hrs; format: toxicity, organism-based; conditions: in vivo; method in brief: as §5
# [23] = Chemical stability in pH 7.4 buffer/dimethylsulfoxide after 48 hrs by 1H NMR method; format: physicochemical; conditions: pH 7.4, 48 h; method in brief: as §3
# HSC-2 [24] = assay: Cell cycle arrest in human HSC2 cells assessed as accumulation at S phase at 7 uM after 24 hrs by propidium iodide staining-based method (reference value: 13%); format: functional
# Rattus norvegicus [25] = assay: Toxicity in rat assessed as overt toxicity at 30 mg/kg, po after 0.25 to 4 hrs; format: organism-based; conditions: in vivo; method in brief: as §4
SMILES,IC50 (L1210),IC50 [1],IC50 (CCRF-CEM),Activity (Mus musculus [2]),Selectivity Index [3],Selectivity Index [4],CC50 at 48 h [5],CC50 (HSC-4),CC50 (HSC-3 [6]),CC50 at 48 h [7],CC50 at 48 h [8],CC50 (HSC-2 [9]),Selectivity Index [10],CC50 (HL-60),Selectivity Index [11],Selectivity Index [12],Selectivity Index [13],other results
COc1ccc(/C=C2\CCC/C(=C\c3ccc(O)cc3)C2=O)cc1,6.85 µM,4.18 µM,5.68 µM,,,,,,,,,,,,,,,
O=C1/C(=C/c2ccccc2)CCC/C1=C\c1ccc(O)cc1,7.32 µM,5.17 µM,5.82 µM,,,,,,,,,,,,,,,
O=C1/C(=C/c2ccc(O)cc2)CCC/C1=C\c1ccc(O)cc1,13.5 µM,5.52 µM,6.84 µM,,,,,,,,,,,,,,,
O=C1/C(=C/c2ccc(OC(=O)c3cccnc3)cc2)CCC/C1=C\c1ccc(OC(=O)c2cccnc2)cc1,213 µM,22.6 µM,169 µM,Non-Toxic,,,,,,,,,,,,,,
Cc1ccc(/C=C2\CCC/C(=C\c3ccc(OC(=O)c4ccccc4)cc3)C2=O)cc1,37.9 µM,5.7 µM,10.6 µM,Non-Toxic,,,,,,,,,,,,,,
O=C1/C(=C/c2ccc(O)cc2)CCC/C1=C\c1ccc(Cl)cc1,6.44 µM,4.9 µM,2.69 µM,,,,,,,,,,,,,,,
O=C1/C(=C/c2ccccc2)CCC/C1=C\c1ccc(OC(=O)c2ccccc2)cc1,46.7 µM,10.4 µM,40.4 µM,Non-Toxic,,,,,,,,,,,,,,
O=C1/C(=C/c2ccc(Cl)cc2)CCC/C1=C\c1ccc(OC(=O)c2cccnc2)cc1,29.6 µM,7.89 µM,17.4 µM,Non-Toxic,5.71,16.6,190 µM,37.3 µM,33.7 µM,154 µM,179 µM,30.5 µM,4.67,10500 nM,4.67,4.67,5.16,
O=C(O)c1cccnc1 [NIACIN],> 500 µM,> 500 µM,> 500 µM,,1,1,> 200 µM,> 200 µM,> 200 µM,> 200 µM,> 200 µM,> 200 µM,1,> 200000 nM,1,1,1,
O=C1/C(=C/c2ccc(OC(=O)c3cccnc3)cc2)CCC/C1=C\c1ccc([N+](=O)[O-])cc1,61.1 µM,38.1 µM,48.1 µM,Non-Toxic,>1.79,1,> 200 µM,> 200 µM,> 200 µM,> 200 µM,> 200 µM,112 µM,1,> 200000 nM,1,1,1,
N[C@@H](Cc1ccc(N(CCCl)CCCl)cc1)C(=O)O [MELPHALAN],,,,,5.61,75.6,73 µM,46 µM,46 µM,92 µM,37 µM,12 µM,1.46,890 nM,1.46,1.46,1.46,LD50 [14]: 21.7 mg/kg
O=C1/C(=C/c2ccccc2)CCC/C1=C\c1ccc(OC(=O)c2cccnc2)cc1,8.71 µM,1.62 µM,7.3 µM,Non-Toxic,8.48,70.7,116 µM,15.9 µM,17.7 µM,60 µM,142 µM,12.5 µM,6.67,1500 nM,6.67,6.67,5.99,Drug metabolism (Serum): Metabolite_Notdetected; Activity (Rattus norvegicus [15]): Non-Toxic; Activity (Mus musculus [16]): Toxic; Activity (HSC-3 [17]): inactive; Activity (HSC-2 [18]): 1.5%; Stability [19]: Stable; Activity (HSC-2 [20]): Active; Activity (HSC-2 [21]): 86%; Activity (Mus musculus [22]): Non-Toxic; Stability [23]: Stable; Activity (HSC-2 [24]): 9.7%
COc1ccc(/C=C2\CCC/C(=C\c3ccc(OC(=O)c4cccnc4)cc3)C2=O)cc1,7.63 µM,1.19 µM,9.85 µM,Non-Toxic,>6.6,>87,> 200 µM,22.7 µM,16 µM,> 200 µM,> 200 µM,30.3 µM,>8.81,2300 nM,>8.81,>8.81,>12.5,
Cc1ccc(/C=C2\CCC/C(=C\c3ccc(O)cc3)C2=O)cc1,7.41 µM,5.22 µM,4.31 µM,,,,,,,,,,,,,,,
Cc1ccc(/C=C2\CCC/C(=C\c3ccc(OC(=O)c4cccnc4)cc3)C2=O)cc1,12.8 µM,2.88 µM,9.49 µM,Non-Toxic,>2.02,>95.8,184 µM,94.3 µM,98 µM,163 µM,> 200 µM,90.3 µM,>1.93,1900 nM,>1.93,>1.93,>1.86,Activity (Rattus norvegicus [25]): Non-Toxic
